Experimental data collected from several papers.
Matrix: plasma

| SMILES | host | route | dose | setting | bioavailability [%] |
| --- | --- | --- | --- | --- | --- |
| CCC[C@@](N)(CO)CCc1ccc(OCCCCCC(C)C)cc1 | rat | oral | 30 mg/kg | – | 35 |
| O=C([O-])C(=O)[O-].[NH-][C@@H]1CCCC[C@H]1[NH-].[Pt+4] (relative stereo) | rat | intravenous | 5 mg/kg | – | 100 |
| N=c1c2c(-c3ccccc3)c(-c3ccccc3)n(Cc3ccccc3)c2ncn1[C@H]1CC[C@H](O)CC1 | male Sprague-Dawley rat | oral | 2 mg/kg | single dose | > 80 |
| Cn1cnc(Cn2c(=O)[nH]/c(=N\c3cc4cn(C)nc4cc3Cl)n(Cc3cc(F)c(F)cc3F)c2=O)n1 | male Sprague-Dawley rat | oral | 25 mg/kg | – | 129 |
| COc1ncccc1-c1cnn2ccc(N3CCN(C(=O)OC(C)C)CC3)nc12 | rat | oral | 10 mg/kg | – | 50 |
| CN(C)C(=O)Oc1cc(OC(=O)N(C)C)cc(-c2cc3ccc(O)cc3o2)c1 | male rat | oral | 5 mg/kg | – | 3.01 |
| Cc1cnc(N2CC3(CCOCC3)C2)c(C(=O)Nc2ccc(C(=O)N3CCc4cc(C(=O)Nc5c(C)cccc5F)sc4-c4ccccc43)cc2)c1 | rat | inhaled | 2.7 mg/kg | single dose | < 3 |
| C#Cc1ccc2c(c1)C(c1ccccn1)=NCc1c(-c3cnco3)ncn1-2 | male Sprague-Dawley rat | intraperitoneal | 10 mg/kg | – | 69 |
| [2H]C([2H])(c1cc(F)c(F)cc1F)n1c(=O)n(Cc2ncn(C)n2)c(=O)[nH]/c1=N\c1cc2cn(C)nc2cc1Cl | male Sprague-Dawley rat | oral | 25 mg/kg | – | 117 |
| CS(=O)(=O)Nc1ccc(-c2ccnc(Nc3ccc(-n4ccnn4)cc3)n2)cc1 | Sprague-Dawley rat | oral | 2 mg/kg | – | 5 |
| Cl.Cl.O=C(CCN1CCCCC1)c1ccc(-c2ccc(C(=O)CCN3CCCCC3)cc2)cc1 | Sprague-Dawley rat | oral | 100 mg/kg | – | 24.2 |
| O=C(Nc1cccnn1)N1CCN([C@@H]2CCOc3cc(C(F)(F)F)ccc32)CC1 | male Sprague-Dawley rat | oral | 0.3 mg/kg | – | 41 |
| Cc1ncc(C)n2nc(/C=C/c3nc(N4CCCC4)cc(N4CCOCC4)n3)nc12 | male Sprague-Dawley rat | oral | 0.3 mg/kg | – | 33 |
